Activity calls are given as the source filed them. The calls are words filed in the database; no cut-off is given here.
What was measured:
HepG2 [1] = assay: Induction of ARE in human HepG2 cells by luciferase assay; format: functional, cell-based
Summary of the method: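 Stably transfected HepG2 cells carrying an ARE-luciferase reporter. EC50 is the concentration giving activation halfway between the DMSO-control baseline and the maximum response at 20 µg/mL.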

HepG2 [2] = assay: Cytotoxicity against human HepG2 cells; format: cell-based
[3] = target: Prostaglandin G/H synthase 1 (Homo sapiens) (UniProt P23219); assay: Inhibition of COX1
Summary of the method: (§1)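 COX-1 and COX-2 activity read out as PGE2 production. Indomethacin served as the positive control.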

HepG2 [4] = assay: Inhibition of TPA-induced NF-kappaB activation in human HepG2 cells by luciferase assay; format: functional, cell-based
Summary of the method: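 NFκB-luciferase reporter construct activated with TPA (phorbol ester). IC50 is the concentration that reduces TPA-activated NFκB luciferase activity by 50%.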

[5] = target: T1, Prostaglandin G/H synthase 2 (Homo sapiens, UniProt P35354); assay: (§2) Inhibition of COX2; summary of the method: as §1
T1 sequence (P35354 whole entry): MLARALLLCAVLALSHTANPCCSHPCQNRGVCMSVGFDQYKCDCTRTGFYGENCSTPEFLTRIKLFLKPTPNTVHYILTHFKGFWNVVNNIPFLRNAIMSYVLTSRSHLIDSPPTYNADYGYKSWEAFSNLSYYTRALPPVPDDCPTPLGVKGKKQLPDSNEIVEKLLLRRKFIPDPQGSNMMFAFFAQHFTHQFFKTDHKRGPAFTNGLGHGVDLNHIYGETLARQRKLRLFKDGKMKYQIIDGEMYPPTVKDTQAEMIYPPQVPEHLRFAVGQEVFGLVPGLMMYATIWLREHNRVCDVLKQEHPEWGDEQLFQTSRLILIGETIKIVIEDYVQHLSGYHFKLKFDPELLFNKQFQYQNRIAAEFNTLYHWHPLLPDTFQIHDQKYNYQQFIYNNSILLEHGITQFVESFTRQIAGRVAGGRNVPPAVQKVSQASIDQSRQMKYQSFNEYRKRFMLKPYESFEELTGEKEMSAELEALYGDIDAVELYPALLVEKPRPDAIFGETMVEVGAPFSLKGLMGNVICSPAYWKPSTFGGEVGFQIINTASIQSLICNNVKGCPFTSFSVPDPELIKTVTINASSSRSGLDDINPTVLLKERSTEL

[6] = target: T2, Prostaglandin G/H synthase 2 (Homo sapiens) (UniProt P35354); assay: as §2; summary of the method: as §1
T2 sequence (whole entry): T1 sequence (P35354 whole entry)

Prostaglandin G/H synthase 1 (Homo sapiens), sequence (P23219 whole entry): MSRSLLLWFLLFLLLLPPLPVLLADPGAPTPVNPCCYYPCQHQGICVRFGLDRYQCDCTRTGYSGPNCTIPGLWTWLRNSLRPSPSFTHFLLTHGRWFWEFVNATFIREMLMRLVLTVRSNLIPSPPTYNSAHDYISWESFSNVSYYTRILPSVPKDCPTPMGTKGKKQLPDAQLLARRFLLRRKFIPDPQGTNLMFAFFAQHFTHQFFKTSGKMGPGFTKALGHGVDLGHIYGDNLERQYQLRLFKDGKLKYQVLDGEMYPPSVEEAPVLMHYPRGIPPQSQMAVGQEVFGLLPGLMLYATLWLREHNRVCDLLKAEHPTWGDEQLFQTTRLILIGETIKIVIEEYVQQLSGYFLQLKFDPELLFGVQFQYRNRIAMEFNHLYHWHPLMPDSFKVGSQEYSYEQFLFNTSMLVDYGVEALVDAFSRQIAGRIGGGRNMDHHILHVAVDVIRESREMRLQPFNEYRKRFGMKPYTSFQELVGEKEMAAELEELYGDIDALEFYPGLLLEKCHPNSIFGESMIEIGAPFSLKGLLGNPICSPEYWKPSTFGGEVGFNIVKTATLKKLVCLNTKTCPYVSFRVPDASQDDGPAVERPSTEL

Q: With `O=c1cc(-c2ccc(Br)cc2)oc2ccccc12` as the compound, how does the EC50 (HepG2 [1]) read?
A: 30 µM

Q: For `O=c1cc(-c2ccccc2)oc2ccc3ccccc3c12` [BETA-NAPHTHOFLAVONE], which EC50 (HepG2 [1]) is on record?
A: 8 µM

Q: How did the EC50 (HepG2 [1]) turn out when `CCCCCCCCCCCCCCCCCC(=O)O[C@H]1C[C@@H](O)[C@]2(C)[C@H]3CC[C@@H]4[C@@H]([C@@](C)(O)CCC=C(C)C)CC[C@@]4(C)[C@]3(C)CC[C@H]2C1(C)C` [BRUGUIERIN A] was run?
A: 7.8 µM

Q: And the Activity (HepG2 [2])?
A: Non-toxic

Q: What about the Activity [3] of the same compound?
A: inactive

Q: And the IC50 (HepG2 [4])?
A: 1.4 µM

Q: And the IC50 [5]?
A: 0.37 µM

Q: What does the source list for `CCCCCCCCCCCCCCCCCC(=O)O[C@H]1CC[C@]2(C)[C@H]3[C@H](O)C[C@@H]4[C@@H]([C@@](C)(O)CCC=C(C)C)CC[C@@]4(C)[C@]3(C)CC[C@H]2C1(C)C` [BRUGUIERIN B]?
A: EC50 (HepG2 [1]): 9.4 µM; Activity (HepG2 [2]): Non-toxic; Activity [3]: inactive; Activity [6]: inactive

Q: `CCCCCCCCCCCCCCCCCC(=O)O[C@H]1C[C@@H](O)[C@]2(C)[C@H]3CC[C@@H]4[C@@H]([C@@](C)(O)C/C=C/C(C)(C)OO)CC[C@@]4(C)[C@]3(C)CC[C@H]2C1(C)C` [BRUGUIERIN C] was tested. Which EC50 (HepG2 [1]) did it give?
A: 15.7 µM

Q: What about the Activity (HepG2 [2]) of the same compound?
A: Non-toxic

Q: What about the Activity [3] of the same compound?
A: inactive

Q: And the Activity [6]?
A: inactive

Q: Which EC50 (HepG2 [1]) does the source give for `C[S+]([O-])CCCCN=C=S` (stereo unspecified) [SULFORAPHANE] here?
A: 4 µM
